Hep lipid drop – inhibitors of hepatocyte lipid droplet formation, primary screen, imaging, high-throughput imaging, BODIPY stain | AML12 mouse hepatocytes, oleate lipid droplets | inhibition, % at 6.5 µM | 0.4% of 240,000 active;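 active = lipid droplet intensity inhibited by at least 50%, with more than 500 cells counted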
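System: AML12 hepatocytes (mouse). Probe or stimulus: oleic acid at 100 µM to induce lipid droplet formation. Times: overnight treatment with compound plus oleate. Detection: Image-based BODIPY and DAPI two-channel analysis. Evaluation: percent inhibition of filter-corrected integrated lipid droplet intensity per well.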
NTR1 agonist – agonists of human NTR1, primary screen, imaging, U2OS cells, beta-arrestin-GFP, high content; Neurotensin receptor type 1 (Homo sapiens), P30989; AID 493036, 2011; 0.17% of 330,000 active; NTR1-U2OS beta-arrestin-GFP spot imaging, agonist mode; activation, % at 20 µM;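 active = activation at or above 40% of the spot to cytoplasm intensity ratio, with at least 20 cells analyzed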
MC4R antag cAMP – MC4R antagonists of cAMP signaling, primary screen, cell-based, TR-FRET, antagonist arm of biased-ligand search. Melanocortin receptor 4 (Homo sapiens), P32245. 0.48% of 360,000 active. inhibition, % at 6.5 µM. MC4R-expressing cells, MTII-stimulated cAMP, LANCE TR-FRET. AID 540295, 2011;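 active = inhibition above its plate's cutoff, the mean of tested wells on that plate plus 3 SD, cut at about 29% in these data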
Target sequence (P32245 whole entry, looked up): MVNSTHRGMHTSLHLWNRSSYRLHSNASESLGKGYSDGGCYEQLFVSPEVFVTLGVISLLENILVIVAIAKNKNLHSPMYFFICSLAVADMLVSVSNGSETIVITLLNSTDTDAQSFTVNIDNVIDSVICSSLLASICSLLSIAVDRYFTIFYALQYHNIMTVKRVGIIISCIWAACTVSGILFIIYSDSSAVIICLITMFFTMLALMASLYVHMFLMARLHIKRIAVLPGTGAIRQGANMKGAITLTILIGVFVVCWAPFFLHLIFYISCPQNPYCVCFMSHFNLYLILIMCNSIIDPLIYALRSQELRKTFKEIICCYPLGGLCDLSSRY
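material = U2OS cells stably expressing human melanocortin 4 receptor (MC4R) | also added = Melanotan II challenge | dosing = single nominal compound dose of 6.5 µM | detection = TR-FRET with Eu-cAMP and labeled anti-cAMP, 671 nm | replication = singlicate | timing = compound 30 min, challenge 1 h, detection 1 h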
MC4R ag barr – MC4R agonists recruiting beta-arrestin, primary screen, cell-based, luminescence, agonist arm of biased-ligand search. U2OS MC4R beta-arrestin complementation; percent of melanotan II response, DMSO zero. 0.98% of 360,000 active. activation, % at 8.9 µM. Melanocortin receptor 4 (Homo sapiens), P32245;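 active = activation above a per-plate cutoff, the mean activation of sample wells on that plate plus 3 SD, cut at about 8% in these data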
m5-HT2A agonist – mouse Htr2a agonists via beta-arrestin recruitment, primary screen, cell-based, luminescence | 5-hydroxytryptamine receptor 2A (Mus musculus), P35363 | CHO-K1 mHTR2A beta-arrestin complementation; percent of 30 µM serotonin response | activation, % at 7.6 µM | 0.66% of 360,000 active | AID 624169, 2012;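 active = activation above a run cutoff, the mean activation of all tested compounds plus 3 SD, cut at about 14% in these data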
PREPL inh – PREPL enzyme inhibitors, primary screen, biochemical, fluorescence polarization | recombinant PREPL, fluorescence polarization activity-based probe | inhibition, % at 5.96 µM | 0.68% of 320,000 active | AID 2751, 2010
PREPL confirm – human PREPL enzyme inhibitors, confirmation, biochemical, fluorescence polarization | shares compounds with PREPL inh | recombinant PREPL, fluorescence polarization activity probe | inhibition, % at 5.96 µM | 67% of 2,000 active | AID 2803, 2010
A number is an active result; - = inactive; . = no result shown. An excerpt weighted towards active compounds, which were near 2.7% of everything screened. Rule as the data show it, unless noted: active = inhibition above about 43%; inactive = the rest.

SMILES	Hep lipid drop	NTR1 agonist	MC4R antag cAMP	MC4R ag barr	m5-HT2A agonist	PREPL inh	PREPL confirm
O=C(O)/C=C(\Oc1ccccc1)C1(O)CCCCC1	-	-	-	-	-	-	.
Cc1ccc(NC(=O)c2ccc3c(c2)N(CC(=O)N2CCCCC2)C(=O)C(C)(C)O3)cc1	-	-	-	-	-	48.5	-
CC(C)N1CCN(c2ccc(OC[C@H]3CO[C@](Cn4cncn4)(c4ccc(Cl)cc4Cl)O3)cc2)CC1	.	-	-	-	-	57	46
CC(=O)Oc1cc2cccc(OC(C)=O)c(=O)c2c(OC(C)=O)c1OC(C)=O	-	-	-	-	-	63	-
O=C(CSc1ccccc1F)Nc1ccc(N2CCOCC2)cc1	.	-	-	-	-	54.7	51.9
COc1ccccc1-c1cnc(C(O)c2ccc(F)c(F)c2)[nH]1 (configuration not stated)	.	.	-	-	-	.	.
COc1ccc(NS(=O)(=O)c2ccc(N/N=C(\C)c3ccncc3)c([N+](=O)[O-])c2)cc1	-	-	-	-	-	57.6	49.1
COc1cc2c(C#N)c(N3CCN(c4ccccc4OC)CC3)nc(N)c2c(N)n1	-	-	-	-	-	49	46
O=C(COc1ccc(Cl)cc1)NCc1nnc(SCC(=O)N2CCCC2)o1	-	-	-	-	-	-	.
COc1cc(O)c(C(CCN2CCCC2)c2cc(OC)c(OC)c(OC)c2)c(OC)c1 (configuration not stated)	-	-	-	-	-	45	47
CC[n+]1ccc(C)c2cc(P(=O)(c3ccccc3)c3ccccc3)ccc21	-	-	-	-	-	57.0	-
C=CC(n1cncn1)C(O)(c1ccccc1)c1ccccc1 (configuration not stated)	.	-	-	-	-	-	.
Cc1c(CC(=O)O)c(=O)oc2cc(OCc3ccc(Cl)cc3)ccc12	.	-	-	-	-	-	.
O=C(C[C@H]1C/C=C\C[C@@H](Cc2ccc(F)cc2)C(=O)OC[C@@H](Cc2c[nH]c3ccccc23)NC1=O)NCCO	.	-	-	-	-	45	-
Cc1cccc(C2CC(c3ccc(F)cc3)Nc3nc(N)nn32)c1 (configuration not stated)	.	-	-	-	-	50.9	55.0
COc1cc(/C=C2/NC(=O)NC2=O)ccc1OCC(=O)Nc1ccc(F)cc1	-	-	-	-	-	87	-
Cc1ccc2[nH]c3c(c2c1)CCc1cn[nH]c1-3	-	-	-	-	-	47	-
O=C(Nc1ccc(SC(F)F)cc1)C12CCC(CC1)C2	-	-	-	-	-	-	.
CCOc1ccc(C(=O)Nc2cccc(NC(=O)c3cccs3)c2)cc1[N+](=O)[O-]	-	.	-	-	-	.	.
COc1ccc2nc(NC(=O)c3ccc4ncsc4c3)sc2c1	.	-	-	-	-	-	.
O=C(NC(=S)Nc1cccc(O)c1)c1ccco1	-	-	-	-	-	-	.
O=C(C[n+]1ccc(C(=O)N/N=C/c2ccc(Cl)cc2Cl)cc1)c1ccccc1	.	-	-	-	-	45	-
COc1cc(/C=C/[N+](=O)[O-])ccc1OC(=O)/C=C/c1ccc(F)cc1	-	-	-	-	-	47.3	45.8
CCOc1ccc2oc(-c3ccccc3)c(C(=O)N3CCN(CCO)CC3)c2c1	-	.	-	-	-	.	.
COc1ccc(N(CCC(=O)Nc2ccccc2F)S(=O)(=O)c2ccc(C)cc2C)cc1	.	-	-	-	-	-	.
SMILES	Hep lipid drop	NTR1 agonist	MC4R antag cAMP	MC4R ag barr	m5-HT2A agonist	PREPL inh	PREPL confirm
O=C1N[C@@H](Cc2c[nH]c3ccccc23)COC(=O)[C@@H](Cc2ccc(F)cc2)C/C=C\C[C@H]1CC(=O)N(CCO)Cc1ccccc1	.	-	-	-	-	61.5	53.0
COCCNc1nc(-c2cc(C(=O)Nc3ccccc3)on2)cc(C(C)C)n1	.	-	.	.	.	-	.
CC(C)CC(=O)Nc1nnc(S(=O)(=O)N2CCCCCC2)s1	-	-	-	-	-	-	.
CC(C)C[C@H]1CN([C@@H](Cc2ccccc2)CN2CCC[C@@H]2CN2C(=O)C(=O)NC[C@@H]2Cc2ccccc2)C(=O)C(=O)N1CC1CCCCC1	.	.	.	.	-	.	.
CCOc1ccc(OCc2ccc(C(=O)N3N=C(C(F)F)CC3(O)C(F)F)o2)cc1 (configuration not stated)	-	-	-	-	-	-	.
Cc1cc(C)nc(NS(=O)(=O)c2ccc(NC(=O)CSc3ncn[nH]3)cc2)n1	-	-	-	-	-	-	.
O=C(Cc1ccc(F)cc1)Nc1c(C(=O)N2CCN(c3ncccn3)CC2)oc2ccccc12	-	-	-	-	-	-	.
CCOC(=O)c1sc(N(Cc2ccccc2)C(=O)CSc2nnc(C3CC3)n2N)nc1C	.	-	-	-	-	-	.
COCc1ccc(C(=O)N2CCCC(N3CCN(c4cccc(Cl)c4)CC3)C2)s1 (configuration not stated)	.	.	-	-	-	.	.
CC(C)(C)[C@@H]1COC(=O)[C@H](Cc2ccc(F)cc2)CC/C=C\C[C@@H](CC(=O)N(CCO)Cc2ccccc2)C(=O)N1	.	-	-	-	-	47.3	50.7
Cc1cc(C)c(Cn2cnc3ccccc32)c(C)c1	-	-	-	-	-	-	.
CN(Cc1ccccc1)C(=O)COc1cc(Cl)ccc1Cl	.	-	-	-	-	-	.
O=C1N[C@@H](c2ccccc2)COC(=O)[C@@H](Cc2ccc(F)cc2)C/C=C\C[C@@H]1CC(=O)N(CCO)Cc1ccccc1	.	-	-	-	-	51.6	-
O=[N+]([O-])c1cc(-c2nc(-c3ccncc3)no2)cc([N+](=O)[O-])c1	-	-	-	-	-	-	.
O=c1[nH]n2c(=O)c3c([nH]c2c1N=Nc1cccc(Cl)c1)CCCC3	-	-	-	-	-	55	58
CCN(CC)CCCC(C)NC(=O)c1c(NC(=O)c2ccccc2)sc2c1CCCC2 (configuration not stated)	-	-	-	-	-	46	-
